Key:
[1] = tested on: Leishmania donovani; assay: Antileishmanial activity against Leishmania donovani promastigotes assessed as parasite growth inhibition incubated for 72 hrs by alamar blue staining based assay; assay type: functional, organism-based
Method in brief: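 L. donovani S1 Sudan strain promastigotes were grown at 26 °C in RPMI-1640 (no bicarbonate or pyruvate) with 10% FBS. Compound dilutions were added to cultures at 2 × 10⁶ cells per mL, at final 40, 8 and 1.6 μg mL⁻¹ (footnote: at least six concentrations, each in duplicate). Incubation was 72 h at 26 °C, with Alamar blue read-out. IC50 came from non-linear logistic regression. Experiments were run in triplicate.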

[2] = Cytotoxicity against African green monkey Vero cells incubated for 48 hrs by Neutral Red assay; assay type: toxicity, cell-based, Chlorocebus sabaeus
Method in brief: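 Vero cells were maintained in RPMI with 10% heat-inactivated FCS, 0.15% NaHCO₃ and penicillin/streptomycin at 37 °C under 5% CO₂. Confluent monolayers were exposed to various concentrations up to a maximum of 4.75 μg mL⁻¹ for 48 h at 37 °C. Viability was read by Neutral Red uptake, with DMSO as negative control. IC50 was taken from the concentration–response curve.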

[3] = tested on: Plasmodium falciparum; assay: Antimalarial activity against chloroquine-resistant Plasmodium falciparum W2 assessed as parasite growth inhibition incubated for 48 hrs by LDH assay; assay type: functional, organism-based; details: W2, 48 h
Method in brief: (§1)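 Asynchronous P. falciparum cultures (2% hematocrit, 2% parasitemia) were exposed to DMSO-dissolved compound dilutions in RPMI-1640. They were held at 37 °C for 48 h in a humidified chamber under 90% N2/5% CO2/5% O2. Growth was read as pLDH activity with Malstat reagent, with medium, RBC and DMSO controls. IC50 came from non-linear logistic dose-response regression, in triplicate.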

[4] = tested on: Plasmodium falciparum; assay: Antimalarial activity against chloroquine-sensitive Plasmodium falciparum D6 assessed as parasite growth inhibition incubated for 48 hrs by LDH assay; assay type: functional, organism-based; details: D6, 48 h; method in brief: as §1
[5] = Selectivity index, ratio of IC50 for African green monkey Vero cells to IC50 for Plasmodium falciparum D6; assay type: toxicity, cell-based; details: read-out: Ratio IC50
Method in brief: (§2)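 SI = Vero IC50 (Neutral Red, 48 h) divided by P. falciparum IC50. Parasite IC50 was from asynchronous D6 or W2 cultures (2% hematocrit, 2% parasitemia), with DMSO-dissolved compounds diluted in RPMI-1640. Incubation was 48 h at 37 °C under 90% N₂/5% CO₂/5% O₂, with growth read by pLDH activity (Malstat). Chloroquine and artemisinin were positive controls.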

[6] = Selectivity index, ratio of IC50 for African green monkey Vero cells to IC50 for Plasmodium falciparum W2; assay type: toxicity, cell-based; details: read-out: Ratio IC50; method in brief: as §2
[7] = tested on: Plasmodium falciparum; assay: Antiparasitic activity against chloroquine-resistant Plasmodium falciparum W2 infected in red blood cells assessed as inhibition of parasite growth by HRP2 assay; assay type: functional, organism-based, Red blood cell; details: W2, Erythrocyte

Compound: CC(C)=CCC/C(C)=C/CC/C(C)=C/Cn1cc(C(C)O)nn1 (stereo not drawn)
- IC50 [1]: 56.7 µM

Compound: CCCCCCCCc1cn(Cc2ccccc2)nn1
- IC50 [1]: 22.1 µM

Compound: CCOC(=O)Cn1cc(C(=O)OC)nn1
- IC50 at 48 h [2]: > 20.9 µM
- IC50 [3]: 12.3 µM
- IC50 [4]: 12.3 µM
- selectivity ratio [5]: > 1.7
- selectivity ratio [6]: > 1.7

Compound: c1ccc(Cn2cc(-c3ccccc3)nn2)cc1
- IC50 [1]: 85 µM

Compound: c1ccc(CCCn2cc(-c3ccccc3)nn2)cc1
- IC50 [1]: 68.4 µM

Compound: CC(C)=CCC/C(C)=C/CC/C(C)=C/Cn1cc(C(C)(C)O)nn1
- IC50 at 48 h [2]: > 14.3 µM
- IC50 [3]: 1.99 µM
- IC50 [4]: 2.35 µM
- selectivity ratio [5]: > 6.09
- IC50 [1]: 48.3 µM
- selectivity ratio [6]: > 7.2

Compound: COC(=O)c1cn(CC=C(C)C)nn1
- IC50 at 48 h [2]: > 24.3 µM
- IC50 [3]: 23.1 µM
- IC50 [4]: 24.3 µM
- selectivity ratio [5]: > 1
- selectivity ratio [6]: 1.06

Compound: CCCCCCCCCCc1cn(Cc2ccccc2)nn1
- IC50 at 48 h [2]: > 15.9 µM
- IC50 [3]: 10.7 µM
- IC50 [4]: 11 µM
- selectivity ratio [5]: > 1.44
- selectivity ratio [6]: > 1.48

Compound: CCCCCCCCc1cn(C/C=C/c2ccccc2)nn1
- IC50 at 48 h [2]: > 16 µM
- IC50 [3]: 10.1 µM
- IC50 [4]: 10.8 µM
- selectivity ratio [5]: > 1.48
- selectivity ratio [6]: > 1.58

Compound: C[C@@H]1CC[C@H]2[C@@H](C)C(=O)O[C@@H]3O[C@@]4(C)CC[C@@H]1[C@]32OO4 [ARTEMISININ]
- selectivity ratio [5]: > 179
- selectivity ratio [6]: > 179

Compound: CCCCCc1cn(C/C=C(\C)CC/C=C(\C)CCC=C(C)C)nn1
- IC50 at 48 h [2]: > 13.8 µM
- IC50 [3]: 6.69 µM
- IC50 [4]: 3.49 µM
- selectivity ratio [5]: > 3.96
- selectivity ratio [6]: > 2.07

Compound: O=Cn1cc(-c2ccnc3cc(Cl)ccc23)nn1
- IC50 [7]: 1.4 µM

Compound: CCCCCCCCCCn1cc(C(=O)OC)nn1
- IC50 at 48 h [2]: > 17.8 µM
- IC50 [3]: 6.73 µM
- IC50 [4]: 11.2 µM
- selectivity ratio [5]: > 1.58
- IC50 [1]: 78.5 µM
- selectivity ratio [6]: > 2.64

Compound: CCCc1cn(C/C=C/c2ccccc2)nn1
- IC50 at 48 h [2]: > 20.9 µM
- IC50 [3]: 22 µM
- IC50 [4]: 20.9 µM
- selectivity ratio [5]: < 1
- selectivity ratio [6]: < 1

Compound: COC(=O)c1cn(Cc2ccccc2)nn1
- IC50 [1]: 92.1 µM

Compound: O=C(O)c1cn(Cc2ccccc2)nn1
- IC50 [1]: 18.7 µM

Compound: CCCCCCCCn1cc(CO)nn1
- IC50 at 48 h [2]: > 22.5 µM
- IC50 [3]: 6.63 µM
- IC50 [4]: 13.3 µM
- selectivity ratio [5]: > 1.7
- selectivity ratio [6]: > 3.39

Compound: CC(C)=CCC/C(C)=C/CC/C(C)=C\Cn1cc(CCO)nn1
- IC50 at 48 h [2]: > 15 µM
- IC50 [3]: 2.05 µM
- IC50 [4]: 2.74 µM
- selectivity ratio [5]: > 5.46
- IC50 [1]: 63 µM
- selectivity ratio [6]: > 7.31

Compound: CCCc1cn(CCCc2ccccc2)nn1
- IC50 at 48 h [2]: > 20.7 µM
- IC50 [3]: 11.3 µM
- IC50 [4]: 15.3 µM
- selectivity ratio [5]: > 1.36
- selectivity ratio [6]: > 1.83

Compound: CC(C)=CCC/C(C)=C/CC/C(C)=C\Cn1cc(C(C)(C)O)nn1
- IC50 [1]: 63.4 µM

Compound: CC(C)=CCC/C(C)=C/CC/C(C)=C/Cn1cc(CO)nn1
- IC50 [1]: 56 µM

Compound: CC(C)=CCC/C(C)=C/CC/C(C)=C\Cn1cc(C(C)O)nn1 (stereo not drawn)
- IC50 [1]: 59.9 µM

Compound: CCCCCc1cn(CCCc2ccccc2)nn1
- IC50 at 48 h [2]: > 18.5 µM
- IC50 [3]: 10.9 µM
- IC50 [4]: 16.3 µM
- selectivity ratio [5]: > 1.13
- selectivity ratio [6]: > 1.7

Compound: CC(C)=CCC/C(C)=C/CC/C(C)=C/Cn1cc(CCO)nn1
- IC50 [1]: 63 µM

Compound: CC(C)=CCC/C(C)=C/CC/C(C)=C\Cn1cc(CO)nn1
- IC50 [1]: 59.3 µM

Compound: CCCCCc1cn(C/C=C/c2ccccc2)nn1
- IC50 [1]: 74.4 µM

Compound: C(=C\c1ccccc1)/Cn1cc(-c2ccccc2)nn1
- IC50 at 48 h [2]: > 18.2 µM
- IC50 [3]: 13 µM
- IC50 [4]: 11.5 µM
- selectivity ratio [5]: > 1.58
- selectivity ratio [6]: > 1.4
